Laboratory results as given in ChEMBL document CHEMBL2086281, “Design, synthesis and 3D-QSAR analysis of novel 2-hydrazinyl-4-morpholinothieno[3,2-d]pyrimidine derivatives as potential antitumor agents” (Eur J Med Chem, 2012).

Tests used:
MDA-MB-231 [1] = assay: Cytotoxicity against human MDA-MB-231 cells assessed as growth inhibition after 72 hrs by MTT assay; type: functional, cell-based; conditions: MDA-MB-231, 72 h
Outline: (§1)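 Cells grown in MEM with 10% FBS. About 4×10^3 cells/well were pre-incubated for 24 h at 37 °C in 5% CO₂, then exposed to compound at the indicated final concentrations for 72 h. MTT was added to 5 µg/mL final for 4 h at 37 °C. Formazan was dissolved in DMSO and read at 492 nm, with 630 nm as reference. IC50 is the mean of three determinations.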

HT-29 [2] = assay: Cytotoxicity against human HT-29 cells assessed as growth inhibition after 72 hrs by MTT assay; type: functional, cell-based; conditions: HT-29, 72 h; outline: as §1
NCI-H460 [3] = assay: Cytotoxicity against human H460 cells assessed as growth inhibition after 72 hrs by MTT assay; type: functional, cell-based; conditions: NCI-H460, 72 h
Outline: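 Cells grown in MEM with 10% FBS. About 4×10^3 cells/well were pre-incubated for 24 h at 37 °C in 5% CO₂, then exposed to compound at the indicated final concentrations for 72 h. MTT was added to 5 µg/mL final for 4 h at 37 °C. IC50 is the mean of three determinations.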

[4] = Cytotoxicity against human U87MG cells assessed as growth inhibition after 72 hrs by MTT assay; type: functional, cell-based, U-87MG ATCC; conditions: U-87 MG; outline: as §1
NCI-H1975 = assay: Cytotoxicity against human NCI-H1975 cells assessed as growth inhibition after 72 hrs by MTT assay; type: functional, cell-based; conditions: NCI-H1975, 72 h; outline: as §1
SGC-7901 = assay: Cytotoxicity against human SGC7901 cells assessed as growth inhibition after 72 hrs by MTT assay; type: functional, cell-based; conditions: SGC-7901, 72 h; outline: as §1
HepG2 = assay: Cytotoxicity against human HepG2 cells assessed as growth inhibition after 72 hrs by MTT assay; type: functional, cell-based; conditions: HepG2, 72 h; outline: as §1
NCI-H226 = assay: Cytotoxicity against human NCI-H226 cells assessed as growth inhibition after 72 hrs by MTT assay; type: functional, cell-based; conditions: NCI-H226, 72 h; outline: as §1
A549 = assay: Cytotoxicity against human A549 cells assessed as growth inhibition after 72 hrs by MTT assay; type: functional, cell-based; conditions: A549, 72 h; outline: as §1
MDA-MB-231 [5] = assay: Ratio of GDC-0941 IC50 to compound IC50 for human MDA-MB-231 cells assessed as growth inhibition after 72 hrs by MTT assay; type: functional
NCI-H460 [6] = assay: Ratio of GDC-0941 IC50 to compound IC50 for human H460 cells assessed as growth inhibition after 72 hrs by MTT assay; type: functional
HT-29 [7] = assay: Ratio of GDC-0941 IC50 to compound IC50 for human HT-29 cells assessed as growth inhibition after 72 hrs by MTT assay; type: functional

Row | SMILES | IC50 (MDA-MB-231 [1]) | IC50 (HT-29 [2]) | IC50 (NCI-H460 [3]; read-out: IC50) | IC50 [4] | IC50 (NCI-H1975) | IC50 (NCI-H460 [3]; read-out: pIC50 (converted)) | IC50 (SGC-7901) | IC50 (HepG2) | IC50 (NCI-H226) | IC50 (A549) | Ratio IC50 (MDA-MB-231 [5]) | Ratio IC50 (NCI-H460 [6]) | Ratio IC50 (HT-29 [7])
1 | C=CCc1cccc(/C=N/NC(=O)CN2CCN(Cc3ccccc3)CC2)c1O [PAC-1] | 6.11 µM | 0.97 µM | 3.57 µM | – | – | – | – | – | – | – | – | – | –
2 | CC(C)(C)c1ccc(Cn2cc(/C=N/Nc3nc(N4CCOCC4)c4sccc4n3)c3ccccc32)cc1 | 1.43 µM | 1.69 µM | 0.38 µM | 11.2 µM | 8 µM | 0.38 µM | – | – | – | – | – | – | –
3 | NNc1nc(N2CCOCC2)c2sccc2n1 | 63.8 µM | 23.4 µM | 42.2 µM | – | – | – | – | – | – | – | – | – | –
4 | CS(=O)(=O)N1CCN(Cc2cc3nc(-c4cccc5[nH]ncc45)nc(N4CCOCC4)c3s2)CC1 [PICTILISIB] | 73.8 µM | 0.66 µM | – | 7.77 µM | 0.27 µM | – | 1.8 µM | 1 µM | 2.9 µM | 6.9 µM | – | – | –
5 | CC(C)(O)c1cc2nc(N/N=C/c3cn(Cc4cccc(F)c4)c4ccccc34)nc(N3CCOCC3)c2s1 | 7.2 µM | 0.38 µM | 0.42 µM | 7.82 µM | 19.7 µM | 0.427 µM | – | – | – | – | – | – | –
6 | CC(C)(O)c1cc2nc(N/N=C/c3cn(Cc4ccc(F)cc4)c4ccccc34)nc(N3CCOCC3)c2s1 | 1.53 µM | 1.01 µM | 1.1 µM | – | – | 1.1 µM | – | – | – | – | – | – | –
7 | Clc1ccc(Cn2cc(/C=N/Nc3nc(N4CCOCC4)c4sccc4n3)c3ccccc32)cc1Cl | > 100 µM | 16.2 µM | 0.74 µM | > 100 µM | > 100 µM | 0.741 µM | – | – | – | – | – | – | –
8 | CC(C)(C)c1ccc(Cn2c(/C=N/Nc3nc(N4CCOCC4)c4sccc4n3)nc3ccccc32)cc1 | 8.17 µM | 4.18 µM | 3.62 µM | – | – | 3.63 µM | – | – | – | – | – | – | –
9 | Fc1cccc(Cn2cc(/C=N/Nc3nc(N4CCOCC4)c4sccc4n3)c3ccccc32)c1 | 1.11 µM | 0.39 µM | 0.23 µM | 12.6 µM | 19 µM | 0.224 µM | 0.8 µM | 1.1 µM | 0.91 µM | 8.7 µM | 66.5 | 3.8 | 1.7
10 | N#Cc1ccc(Cn2cc(/C=N/Nc3nc(N4CCOCC4)c4sccc4n3)c3ccccc32)cc1 | > 100 µM | 25.5 µM | 1.62 µM | – | – | 1.62 µM | – | – | – | – | – | – | –
11 | Fc1ccc(Cn2cc(/C=N/Nc3nc(N4CCOCC4)c4sccc4n3)c3ccccc32)cc1 | 12.3 µM | 1.79 µM | 0.41 µM | 8.83 µM | > 100 µM | 0.407 µM | – | – | – | – | – | – | –
12 | C(=N\Nc1nc(N2CCOCC2)c2sccc2n1)/c1cn(Cc2ccccc2)c2ccccc12 | 12.4 µM | 4.7 µM | 1.41 µM | > 100 µM | 42.7 µM | 1.41 µM | – | – | – | – | – | – | –
13 | C(=N\Nc1nc(N2CCOCC2)c2sccc2n1)/c1nc2ccccc2n1Cc1ccccc1 | 21.3 µM | 1.08 µM | 25.6 µM | – | – | 25.7 µM | – | – | – | – | – | – | –
14 | Clc1cccc(Cl)c1Cn1cc(/C=N/Nc2nc(N3CCOCC3)c3sccc3n2)c2ccccc21 | 20.5 µM | 35.4 µM | 10.4 µM | – | – | 10.5 µM | – | – | – | – | – | – | –
15 | COc1cc(/C=N/Nc2nc(N3CCOCC3)nc(N3CCOCC3)n2)cc(OC)c1O | > 100 µM | 20.2 µM | 9.2 µM | – | – | – | – | – | – | – | – | – | –
16 | Clc1ccccc1Cn1c(/C=N/Nc2nc(N3CCOCC3)c3sccc3n2)nc2ccccc21 | > 100 µM | 0.4 µM | 79.4 µM | – | – | 79.4 µM | – | – | – | – | – | – | –
17 | N#Cc1cccc(Cn2cc(/C=N/Nc3nc(N4CCOCC4)c4sccc4n3)c3ccccc32)c1 | 2 µM | 4.86 µM | 0.34 µM | 9.68 µM | – | 0.347 µM | – | – | – | – | – | – | –
18 | CC(C)(O)c1cc2nc(N/N=C/c3cn(Cc4cccc(Cl)c4Cl)c4ccccc34)nc(N3CCOCC3)c2s1 | > 100 µM | 3.7 µM | 7.22 µM | – | – | 7.24 µM | – | – | – | – | – | – | –

Row | SMILES | IC50 (MDA-MB-231 [1]) | IC50 (HT-29 [2]) | IC50 (NCI-H460 [3]; read-out: IC50) | IC50 [4] | IC50 (NCI-H1975) | IC50 (NCI-H460 [3]; read-out: pIC50 (converted)) | IC50 (SGC-7901) | IC50 (HepG2) | IC50 (NCI-H226) | IC50 (A549) | Ratio IC50 (MDA-MB-231 [5]) | Ratio IC50 (NCI-H460 [6]) | Ratio IC50 (HT-29 [7])
19 | Fc1ccccc1Cn1cc(/C=N/Nc2nc(N3CCOCC3)c3sccc3n2)c2ccccc21 | 9.24 µM | 3.28 µM | 0.86 µM | 22.6 µM | > 100 µM | 0.871 µM | – | – | – | – | – | – | –
20 | Cc1ccc(Cn2cc(/C=N/Nc3nc(N4CCOCC4)c4sccc4n3)c3ccccc32)cc1 | 9.73 µM | 3.31 µM | 0.83 µM | 4.97 µM | 33.1 µM | 0.832 µM | – | – | – | – | – | – | –
21 | CC(C)(O)c1cc2nc(N/N=C/c3cn(Cc4c(Cl)cccc4Cl)c4ccccc34)nc(N3CCOCC3)c2s1 | 62.1 µM | 3.36 µM | 4.03 µM | – | – | 4.07 µM | – | – | – | – | – | – | –
22 | Clc1ccc(Cn2c(/C=N/Nc3nc(N4CCOCC4)c4sccc4n3)nc3ccccc32)cc1 | 13.9 µM | 0.77 µM | 2.6 µM | 13.4 µM | – | 2.63 µM | – | – | – | – | – | – | –
23 | CC(C)(O)c1cc2nc(N/N=C/c3cn(Cc4ccc(C#N)cc4)c4ccccc34)nc(N3CCOCC3)c2s1 | 6.31 µM | 2.54 µM | 4.53 µM | – | – | 4.57 µM | – | – | – | – | – | – | –
24 | CC(C)(O)c1cc2nc(N/N=C/c3cn(Cc4cccc(C#N)c4)c4ccccc34)nc(N3CCOCC3)c2s1 | 5.61 µM | 1.39 µM | 0.36 µM | 6.64 µM | – | 0.363 µM | – | – | – | – | – | – | –
25 | Clc1cccc(Cn2c(/C=N/Nc3nc(N4CCOCC4)c4sccc4n3)nc3ccccc32)c1Cl | > 100 µM | 6.46 µM | 37.1 µM | – | – | 37.2 µM | – | – | – | – | – | – | –
26 | CC(C)(O)c1cc2nc(N/N=C/c3cn(Cc4ccc(Cl)cc4)c4ccccc34)nc(N3CCOCC3)c2s1 | 5.14 µM | 0.87 µM | 0.55 µM | 7.43 µM | 33.8 µM | 0.55 µM | – | – | – | – | – | – | –
27 | CC(C)(O)c1cc2nc(N/N=C/c3cn(Cc4ccc(Cl)cc4Cl)c4ccccc34)nc(N3CCOCC3)c2s1 | > 100 µM | 5.38 µM | 8.9 µM | – | – | 8.91 µM | – | – | – | – | – | – | –
28 | CC(C)(O)c1cc2nc(NN)nc(N3CCOCC3)c2s1 | > 100 µM | 56.2 µM | 29.7 µM | – | – | – | – | – | – | – | – | – | –
29 | CC(C)(O)c1cc2nc(N/N=C/c3cn(Cc4ccccc4F)c4ccccc34)nc(N3CCOCC3)c2s1 | 1.66 µM | 1.05 µM | 1.1 µM | 3.92 µM | 15.6 µM | 1.1 µM | – | – | – | – | – | – | –
30 | Clc1cccc(Cn2c(/C=N/Nc3nc(N4CCOCC4)c4sccc4n3)nc3ccccc32)c1 | 37.7 µM | 1.01 µM | 4.56 µM | – | – | 4.57 µM | – | – | – | – | – | – | –
31 | CC(C)(O)c1cc2nc(N/N=C/c3cn(Cc4cccc(Cl)c4)c4ccccc34)nc(N3CCOCC3)c2s1 | 3.22 µM | 0.87 µM | 0.84 µM | 8.91 µM | 23.8 µM | 0.832 µM | – | – | – | – | – | – | –
32 | Clc1ccc(Cn2cc(/C=N/Nc3nc(N4CCOCC4)c4sccc4n3)c3ccccc32)c(Cl)c1 | > 100 µM | 46.5 µM | 5.77 µM | – | – | 5.75 µM | – | – | – | – | – | – | –
33 | Clc1ccccc1Cn1cc(/C=N/Nc2nc(N3CCOCC3)c3sccc3n2)c2ccccc21 | > 100 µM | > 100 µM | 3.98 µM | – | – | 3.98 µM | – | – | – | – | – | – | –
34 | FC(F)(F)c1cccc(Cn2cc(/C=N/Nc3nc(N4CCOCC4)c4sccc4n3)c3ccccc32)c1 | 83.8 µM | 1.68 µM | 0.52 µM | 4.84 µM | 2.79 µM | 0.525 µM | – | – | – | – | – | – | –
35 | Clc1cccc(Cn2cc(/C=N/Nc3nc(N4CCOCC4)c4sccc4n3)c3ccccc32)c1 | 9.74 µM | 2.98 µM | 0.54 µM | 5.96 µM | > 100 µM | 0.537 µM | – | – | – | – | – | – | –
36 | Clc1ccc(Cn2cc(/C=N/Nc3nc(N4CCOCC4)c4sccc4n3)c3ccccc32)cc1 | 2.7 µM | 5.76 µM | 0.36 µM | 15.6 µM | – | 0.355 µM | – | – | – | – | – | – | –
